From publication PMC5954213 (Molecular pharmaceutics, 2018)
Entries after “also recorded” stand apart in the source; their conditions may differ.

Experiments:
[1] = Pharmacokinetic profile in mouse blood, lungs and brain; type: in vivo
In short: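 Mice received a single oral gavage of 25 mg/kg test compound, suspended by grinding with PEG and then adding 2% HPMC (final vehicle 2% HPMC, 2.5% PEG). Blood, lung and brain were sampled over time and analysed by LC-MS/MS. Tmax, Cmax, AUC and elimination rate constant were calculated from the concentration-time profiles.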

ova s/c BALB/c mice [2] = assay: Quantification of airway inflammatory cells in BALF by flow cytometry; type: in vivo, mouse
ova s/c BALB/c mice [3] = assay: Airway hyperresponsiveness; type: in vivo, mouse
mice = assay: Sensorimotor coordination study using a rotarod apparatus; type: in vivo, mouse; details: 100 mg/kg oral; 15 rpm, 3 minutes, three time points
In short: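 Mice were dosed orally with 100 mg/kg test compound or vehicle (2% HPMC, 2.5% PEG), n = 9. They were tested on a rotarod at 15 rpm for up to 3 min at three time points, and time balanced was recorded. The control was diazepam 5 mg/kg i.p. in 5% DMSO/35% propylene glycol/60% PBS.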

α1-3,5β3γ2 GABAARs = type: cell-based; details: 0.1 μM or 1 μM, current evoked by GABA
In short: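 Cells were transiently transfected with the indicated α subunit plus β3 and γ2L. Mean enhancement of the GABA-evoked current by 0.1 or 1 μM test compound was measured by patch clamp, n = 5, mean ± SEM.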

[4] = Mouse plasma protein binding; type: in vitro ADME
[5] = In vitro microsomal stability, human; type: in vitro ADME
[6] = test system: CD4+ T lymphocytes isolated from ova s/c mice; assay: Automated patch clamp with CD4+ T lymphocytes in the presence of 600 nM GABA; type: cell-based, mouse
In short: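 Splenic CD4+ T cells from ova s/c BALB/c mice were magnetically enriched after RBC lysis, then suspended at 5x10^6 cells/ml in extracellular solution (pH 7.4) with CsCl-based intracellular solution (pH 7.2). Automated whole-cell patch clamp was held at −80 mV. Test compound (final DMSO 0.1%) was applied for 3 s with 600 nM GABA, which was set as 100%. Eight independent runs, n = 12. EC50 and top came from a sigmoidal fit.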

ova s/c mice [7] = assay: EdU staining of lung sections; type: in vivo, mouse; details: 100 mg/kg; compared to vehicle-treated ova s/c mice
In short: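 Ova s/c mice were dosed orally with test compound 100 mg/kg b.i.d. for 5 days or with vehicle. They received EdU 100 mg/kg i.p. once and were euthanized 4 h later. Lungs were formalin-fixed and paraffin-embedded, and 6 μm sections were permeabilized with 0.5% Triton X-100 for 20 min. EdU was click-labelled with Alexa Fluor 488 azide for 30 min in the dark, with Hoechst 33342 counterstain. Sections were read by fluorescence microscopy.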

peripheral GABAAR = assay: NIMH Psychoactive Drug Screening Program; type: binding; details: 10 μM
[8] = test system: guinea pig airway smooth muscle contracted with 1 μM substance P; assay: Relaxation of substance P-contracted guinea pig tracheal rings
ova s/c mice [9] = assay: Mucin volume density in lung sections; type: in vivo, mouse
ova s/c mice [10] = assay: Cytokine expression in lung homogenate; type: in vivo, mouse; details: 100 mg/kg p.o. twice daily 5 days
In short: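 Male Balb/c mice were ova/alum-sensitized i.p. on days 0, 7 and 14, then challenged i.n. with ova for 5 days. During challenge they received test compound 100 mg/kg or vehicle (2% HPMC, 2.5% PEG) by oral gavage b.i.d. for 5 days. Snap-frozen whole lung was homogenized in T-PER with protease inhibitors and spun 10,000 rpm for 5 min. Supernatant went to a Th1/Th2/Th17 cytometric bead array on flow cytometry. n = 10/group, one-way ANOVA versus vehicle.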

[11] = In vitro microsomal stability, mouse; type: in vitro ADME

Compound: C[C@H]1N=C(c2ccccc2F)c2cc(Br)ccc2-n2cnc(C(=O)O)c21 [MIDD0301]
- blood brain barrier penetration ([1]; 25 mg/kg single oral): Poor
- Tmax ([1]; blood and lung, 25 mg/kg single oral): ≤ 0.667 h
- AUC ([1]; blood, 25 mg/kg single oral): 2087.1 µg·min/g
- Cmax ([1]; blood, 25 mg/kg single oral): 8.24 µg/g
- half-life ([1]; blood, 25 mg/kg single oral): 13.9 h
- rate of elimination ([1]; blood, 25 mg/kg single oral): 0.001 min⁻¹
- AUC ([1]; brain, 25 mg/kg single oral): 107.7 µg·min/g
- elimination rate compared with blood ([1]; lung tissue, 25 mg/kg single oral): somewhat faster
- AUC ([1]; lung, 25 mg/kg single oral): 1390.5 µg·min/g
- Cmax ([1]; lungs, 25 mg/kg single oral): 4.39 µg/g
- half-life ([1]; pharmacokinetic studies, as stated in abstract): ~14 h
- number of BALF CD4+ T cells (ova s/c BALB/c mice [2]; 20 mg/kg p.o. b.i.d. 5 days): significantly reduced
- number of BALF CD4+ T cells (ova s/c BALB/c mice [2]; 50 mg/kg p.o. b.i.d. 5 days): significantly reduced
- BALF F4/80+ cells (macrophages) (ova s/c BALB/c mice [2]; 100 mg/kg p.o. b.i.d. 5 days): reduced their numbers significantly
- BALF Siglec F+ cell population (eosinophils/alveolar macrophages) (ova s/c BALB/c mice [2]; 100 mg/kg p.o. b.i.d. 5 days): reduced their numbers significantly
- number of BALF CD4+ T cells (ova s/c BALB/c mice [2]; 100 mg/kg p.o. b.i.d. 5 days): significantly reduced
- total inflammatory cells (CD45+) in BALF (ova s/c BALB/c mice [2]; 100 mg/kg p.o. b.i.d. 5 days): significant suppression
- effect on AHR (sRaw) (ova s/c BALB/c mice [3]; 20 mg/kg p.o. b.i.d. 5 days, 12.5 mg/ml methacholine): downward trend; also recorded: did not reduce AHR significantly
- effect on AHR (sRaw) (ova s/c BALB/c mice [3]; 50 mg/kg p.o. b.i.d. 5 days, 12.5 mg/ml methacholine): sufficient to overcome induced AHR
- effect on AHR (sRaw) (ova s/c BALB/c mice [3]; 100 mg/kg p.o. b.i.d. 5 days, 12.5 mg/ml nebulized methacholine): significantly reduced AHR
- sensorimotor inhibition on rotarod (mice): absence of sensorimotor inhibition
- activation of GABAARs among alpha subtypes tested (α1-3,5β3γ2 GABAARs): activating GABAARs strongly
- plasma protein binding [4]: 88%
- microsomal stability t1/2 [5]: 25.77 h
- concentration at which current change saturated ([6]; 600 nM GABA): 100 nM
- maximal potentiation ([6]; 600 nM GABA = 100 %): 512%
- EC50 ([6]; read-out: EC50 of current potentiation, 600 nM GABA): 17 nM
- EdU cell staining of lung sections (alveolar region) (ova s/c mice [7]): reduced cell staining
- binding (peripheral GABAAR): no significant binding
- time to partial relaxation of muscle constriction ([8]; 25 μM in organ bath): ≤ 15 min
- reversibility of relaxation effect ([8]; ASM washed with buffer and contracted again with substance P): reversible
- pharmaceutically active concentration in tissue ([8]; assuming tracheal concentration is 10% of organ bath concentration): single digit micromolar concentration
- smooth muscle relaxation compared with compound 2 ([8]; comparison with compound 2 data of ref 13): more pronounced smooth muscle relaxation
- concentration giving significant relaxation of pre-contracted smooth muscle ([8]; substance P 1 μM, 60 minute assay, vs vehicle 0.1% DMSO): ≥ 25 µM
- mucous production in the airways (mucin volume density) (ova s/c mice [9]; 20 mg/kg b.i.d. 5 days): did not produce a significant change
- mucous production in the airways (mucin volume density) (ova s/c mice [9]; 50 mg/kg b.i.d. 5 days): did not produce a significant change
- mucous production in the airways (mucin volume density) (ova s/c mice [9]; 100 mg/kg b.i.d. 5 days): did not produce a significant change
- IFN-γ concentration in lung homogenates (ova s/c mice [10]): not altered significantly
- IL-2 concentration in lung homogenates (ova s/c mice [10]): not altered significantly
- IL-6 concentration in lung homogenates (ova s/c mice [10]): not altered significantly
- IL-10 expression in the lung (ova s/c mice [10]): not significantly altered
- IL-17A levels in lung homogenates (ova s/c mice [10]): significantly reduced
- lung TNF-α levels (ova s/c mice [10]): decreased
- IL-4 levels in lung homogenates (ova s/c mice [10]; vs vehicle-treated ova s/c mice): reduced
- microsomal stability t1/2 [11]: 9.15 h

Compound: OCc1cc(C(O)CNCCCCCCOCCCCc2ccccc2)ccc1O (stereo not shown) [salmeterol, reference compound]
- BALF eosinophil population (ova s/c BALB/c mice [2]; 1 mg/kg p.o. b.i.d. 5 days): no significant effect
- BALF macrophage population (ova s/c BALB/c mice [2]; 1 mg/kg p.o. b.i.d. 5 days): no significant effect
- number of BALF CD4+ T cells (ova s/c BALB/c mice [2]; 1 mg/kg p.o. b.i.d. 5 days): reduced
- total inflammatory cells (leukocyte numbers) in BALF (ova s/c BALB/c mice [2]; 1 mg/kg p.o. b.i.d. 5 days): did not significantly change
- effect on AHR (sRaw) (ova s/c BALB/c mice [3]; 1 mg/kg p.o. b.i.d. 5 days): no anti-AHR effect
- effect on AHR (sRaw) (ova s/c BALB/c mice [3]; single oral dose 10 mg/kg acutely before measurement (data not shown)): without any significant effect on AHR
- mucous levels in the airways (ova s/c mice [9]; 1 mg/kg b.i.d. 5 days): no effect
